Here are results for four compounds from ChEMBL document CHEMBL1123476, “Synthesis of congeners and prodrugs of the benzene maleimide photoadduct mitindomide as potential antitumor agents. 2” (J Med Chem, 1986).

Series [1] has as its system P388. Kind of series: (§1) Antitumor activity in P-388 lymphocytic leukemia system at 200 mg/kg dose levels per injection. Type of series: functional, Mus musculus. The method, boiled down:
(§2)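 P-388 leukemia in animals, Q01D×09 schedule: dose given daily for 9 days, in mg/kg per injection. Read-outs are survivors on day 4 (live/total animals), body-weight difference test minus control (g), and % T/C (median lifetime of treated ÷ median lifetime of controls × 100). Some compounds were tested in independent runs at different times.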

Series [2] deals with P388. Kind of series: (§3) Antitumor activity in P-388 lymphocytic leukemia system at 50 mg/kg dose levels per injection. Type of series: functional, Mus musculus. The method, boiled down: (§4)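 P-388 leukemia in vivo, dosed Q01D×09 (one injection daily for 9 days, mg/kg per injection). Activity is %T/C, the median lifetime of treated animals divided by that of controls, ×100. Live animals on day 4 were counted against the total (survivors day 4). Repeat tests were done independently at different times.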

The subject of series [3] is P388. Described as §3. Type of series: functional, Mus musculus. The method, boiled down: as §2
This is another data set of the same source.

For series [4], the system named is P388. Kind of series: Compound was tested for antitumor activity in P-388 lymphocytic leukemia system at 200 mg/kg dose levels per injection;6/6. The class given is functional, Mus musculus. The gist of the method:
as §2

Series [5] has as its system P388. As to the kind of experiment: Compound was tested for antitumor activity in P-388 lymphocytic leukemia system. at 400 mg/kg dose levels per injection. Type of series: functional, Mus musculus. The method, boiled down: as §4
The subject of series [6] is P388. As to the kind of experiment: Compound was tested for antitumor activity in P-388 lymphocytic leukemia system and the difference in body weight was calculated at 400 mg/kg dose levels per injection. Type of series: functional, Mus musculus.
Series [7] has as its system P388. Kind of series: (§5) Antitumor activity in P-388 lymphocytic leukemia system at 100 mg/kg dose levels per injection. The class given is functional, Mus musculus. The method, boiled down: as §2
Series [8] has as its system P388. Kind of series: Compound was tested for antitumor activity in P-388 lymphocytic leukemia system at 400 mg/kg dose levels per injection; 6/6. The class given is functional, Mus musculus. The method, boiled down: as §2
The subject of series [9] is P388. As to the kind of experiment: Antitumor activity in P-388 lymphocytic leukemia system and the difference in body weight calculated at 100 mg/kg dose levels per injection. The class given is functional, Mus musculus.
Series [10] concerns P388. The series is described as §5. The class given is functional, Mus musculus. The method, boiled down: as §4
The source holds these as a separate data set.

In series [11] the test system is P388. As to the kind of experiment: Antitumor activity in P-388 lymphocytic leukemia system and the difference in body weight was calculated at 200 mg/kg dose levels per injection. The class given is functional, Mus musculus.
The subject of series [12] is P388. The description is as §1. The class given is functional, Mus musculus. Particulars: 200 mg/kg. The method, boiled down:
as §4

Series [13] can be described thus: Solubility was determined; INS= less than 0.1. The class given is physicochemical.
The test system of series [14] is P388. As to the kind of experiment: Antitumor activity in P-388 lymphocytic leukemia system and the difference in body weight was calculated at 50 mg/kg dose levels per injection. Type of series: functional, Mus musculus.
Series [15] has as its system P388. Kind of series: Compound was tested for antitumor activity in P-388 lymphocytic leukemia system at 166.7 mg/kg dose levels per injection; 3/6. Type of series: functional, Mus musculus. The gist of the method: as §2
The test system of series [16] is P388. Kind of series: Compound was tested for antitumor activity in P-388 lymphocytic leukemia system at 60 mg/kg dose levels per injection. Type of series: functional, Mus musculus. The gist of the method:
as §4

Series [17] has as its system P388. As to the kind of experiment: Compound was tested for antitumor activity in P-388 lymphocytic leukemia system at 30 mg/kg dose levels per injection; 6/6. The class given is functional, Mus musculus. The gist of the method: as §2
For series [18], the system named is P388. As to the kind of experiment: Compound was tested for antitumor activity in P-388 lymphocytic leukemia system at 50 mg/kg dose levels per injection; 5/6. The class given is functional, Mus musculus. The method, boiled down: as §2
For series [19], the system named is P388. Kind of series: Compound was tested for antitumor activity in P-388 lymphocytic leukemia system at 60 mg/kg dose levels per injection; 6/6. Type of series: functional, Mus musculus. The gist of the method: as §2
A short description of series [20]: Solubility was determined. The class given is physicochemical.
The subject of series [21] is P388. As to the kind of experiment: Compound was tested for antitumor activity in P-388 lymphocytic leukemia system at 25 mg/kg dose levels per injection. Type of series: functional, Mus musculus. The gist of the method: as §4
Series [22] concerns P388. As to the kind of experiment: Compound was tested for antitumor activity in P-388 lymphocytic leukemia system at 200 mg/kg dose levels per injection; 5/6. Type of series: functional, Mus musculus. The method, boiled down: as §2
Series [23] relates to P388. Kind of series: Compound was tested for antitumor activity in P-388 lymphocytic leukemia system at 30 mg/kg dose levels per injection. Type of series: functional, Mus musculus. The method, boiled down: as §4
Series [24] concerns P388. Kind of series: Compound was tested for antitumor activity in P-388 lymphocytic leukemia system and the difference in body weight was calculated at 60 mg/kg dose levels per injection. The class given is functional, Mus musculus.
In series [25] the test system is P388. As to the kind of experiment: Antitumor activity in P-388 lymphocytic leukemia system and the difference in body weight was calculated at 25 mg/kg dose levels per injection. Type of series: functional, Mus musculus.
The subject of series [26] is P388. As to the kind of experiment: Compound was tested for antitumor activity in P-388 lymphocytic leukemia system and the difference in body weight was calculated at 30 mg/kg dose levels per injection. The class given is functional, Mus musculus.
Series [27] deals with P388. Kind of series: Compound was tested for antitumor activity in P-388 lymphocytic leukemia system and the difference in body weight was calculated at 166.7 mg/kg dose levels per injection. The class given is functional, Mus musculus.
Series [28] relates to P388. Kind of series: Antitumor activity in P-388 lymphocytic leukemia system at 25 mg/kg dose levels per injection. The class given is functional, Mus musculus. The gist of the method: as §2
The subject of series [29] is P388. As to the kind of experiment: Compound was tested for antitumor activity in P-388 lymphocytic leukemia system at 200 mg/kg dose levels per injection. Type of series: functional, organism-based. More on the design: dose 200 mg/kg. Particulars: Mus musculus. The method, boiled down: as §4
For series [30], the system named is P388. Kind of series: Compound was tested for antitumor activity in P-388 lymphocytic leukemia system at 50 mg/kg dose levels per injection; 6/6. The class given is functional, Mus musculus. The method, boiled down: as §2
Series [31] relates to P388. As to the kind of experiment: Compound was tested for antitumor activity in P-388 lymphocytic leukemia system at 200 mg/kg dose levels per injection; 4/6. The class given is functional, Mus musculus. The gist of the method: as §2
Series [32] deals with P388. As to the kind of experiment: Compound was tested for antitumor activity in P-388 lymphocytic leukemia system at 200 mg/kg dose levels per injection; 3/6. Type of series: functional, Mus musculus. The method, boiled down: as §2
The subject of series [33] is P388. As to the kind of experiment: Antitumor activity in P-388 lymphocytic leukemia system at 25 mg/kg dose levels per injection. The class given is functional, Mus musculus. Particulars: 25 mg/kg. The method, boiled down: as §4
For series [34], the system named is P388. Kind of series: Compound was tested for antitumor activity in P-388 lymphocytic leukemia system at 100 mg/kg dose levels per injection; 5/6. Type of series: functional, Mus musculus. The method, boiled down: as §2
Series [35] has as its system P388. Kind of series: Compound was tested for antitumor activity in P-388 lymphocytic leukemia system at 200 mg/kg dose levels per injection; 2/6. Type of series: functional, Mus musculus. The gist of the method: as §2
For series [36], the system named is P388. As to the kind of experiment: Compound was tested for antitumor activity in P-388 lymphocytic leukemia system at 100 mg/kg dose levels per injection; Toxic. Type of series: functional, organism-based. Set-up: dose 100 mg/kg. Particulars: Mus musculus. The gist of the method:
as §4

“And” between values parts separate entries of the source, which are not always exact repeats. Equal values may be shown once.

Take `COC1=CC2C3C(=O)NC(=O)C3C1C1C3C(=O)NC(=O)C3C21` (configuration not stated): the “Survivors at day 4” value in the series on P388 [1], in the series with P388 [3], in the series on P388 [4], with P388 [7] and with P388 [8] was 6 each time. Besides, the T/C (in general, the ratio of treated to control) was 99% in the series with P388 [2]; 98% with P388 [5]; 101% in the series with P388 [10]; 101% and 90% in the series on P388 [12]. Also, the Weight difference is -2 g in the series on P388 [6]; -0.3 g in the series with P388 [9]; -0.3 g and -0.4 g in the series with P388 [11] (200 mg/kg); 0 g in the series on P388 [14]. For the same compound, in series [13], the Solubility entry is recorded as “Insoluble”.
For `CN1CCN(CN2C(=O)C3C4C=CC(C3C2=O)C2C3C(=O)N(CN5CCN(C)CC5)C(=O)C3C42)CC1` (configuration not stated), the “Survivors at day 4” value in the series on P388 [15] is recorded as 3; with P388 [17], 6; in the series on P388 [18] it was 5; in the series with P388 [19], 6; in the series on P388 [7], 6; in the series with P388 [22] it was 5. The “Survivors at day 4” value with P388 [28] came to 6. The T/C with P388 [2] was 106%; in the series with P388 [16] it was 165%; with P388 [21], 99%; with P388 [10] (100 mg/kg), 200% and 211%; in the series with P388 [23], 116%. Besides, in series [20], the Solubility amounted to 1.5%. Further, the Weight difference in the series on P388 [9] (100 mg/kg) was -3.7 g and -4.9 g; in the series on P388 [24], -3.1 g; in the series on P388 [11] it was -9 g; with P388 [25], -0.6 g; in the series with P388 [26] it was -0.2 g; in the series on P388 [14], -1.3 g. Besides, the Weight difference in the series with P388 [27] is -5.1 g.
For the compound `O=C1C2C3C=CC(C2C(=O)N1CN1CCOCC1)C1C2C(=O)N(CN4CCOCC4)C(=O)C2C31` (configuration not stated), the T/C in the series with P388 [2] (50 mg/kg) was 148% and 141%; in the series with P388 [29], “Toxic”; with P388 [10] (100 mg/kg), 120% and 174%; in the series on P388 [33], 120% and 125%. The “Survivors at day 4” value in the series with P388 [3] is 6; in the series on P388 [30], 6; in the series on P388 [31], 4; in the series on P388 [7] it was 6; with P388 [32], 3; with P388 [28] it was 6. Also, the Weight difference in the series on P388 [9] (100 mg/kg) was -4.8 g and -3.9 g; in the series with P388 [11] (200 mg/kg), -6.2 g and -5.9 g; in the series with P388 [25] (25 mg/kg), -1 g and -0.9 g; in the series on P388 [14] (50 mg/kg), -1.7 g and -1.5 g. In [13], the Solubility result was “Insoluble”.
On to `O=C(O)CCC(=O)OCN1C(=O)C2C3C=CC(C2C1=O)C1C2C(=O)N(COC(=O)CCC(=O)O)C(=O)C2C31` (configuration not stated), for which the T/C in the series with P388 [2] (50 mg/kg) is 115% and 116%; in the series with P388 [29], “Toxic”; in the series with P388 [10], 165%; in the series on P388 [33], 103% and 107%; with P388 [36] it was “Toxic”. Also, the “Survivors at day 4” value in the series on P388 [3] is reported as 6; in the series with P388 [31], 4; with P388 [34], 5; in the series on P388 [7], 6; in the series on P388 [35] it was 2; with P388 [28] it was 6. The Weight difference with P388 [9] (100 mg/kg) is -4.4 g and -3.1 g; with P388 [11] (200 mg/kg), -6.7 g and -6.9 g.
